Results as given in ChEMBL document CHEMBL1125826, “Synthesis and biological activity of 5-amino- and 5-hydroxyquinolones, and the overwhelming influence of the remote N1-substituent in determining the structure-activity relationship” (1991).
Values after ≈ are worked out from the molar mass of the structure shown.

Key:
Assay type in all cases: functional
[1] = test system: Streptococcus pneumoniae; assay: (§1) Antibacterial activity was determined against gram positive organism, Streptococcus pneumoniae SV-1; conditions: Streptococcus pneumoniae; read-out: MIC
How it was run: (§2)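 MIC (µg/mL) by standard microtitration against a panel of 10 Gram-positive and Gram-negative organisms; values averaged from multiple experiments.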

[2] = test system: Bacteria; assay: Antibacterial activity was determined against gram negative organism, Providencia rettgeri. M1771; conditions: Bacteria; read-out: MIC; how it was run: as §2
[3] = test system: Streptococcus pyogenes; assay: Antibacterial activity was determined against gram positive organism, Streptococcus pyogenes C203; conditions: Streptococcus pyogenes; read-out: MIC; how it was run: as §2
[4] = test system: Klebsiella pneumoniae; assay: Antibacterial activity was determined against gram negative organism, Klebsiella pneumoniae MGH-2; conditions: Klebsiella pneumoniae; read-out: MIC; how it was run: as §2
[5] = test system: Enterococcus faecalis; assay: Antibacterial activity was determined against gram positive organism, Streptococcus faecalis MGH-2; conditions: Enterococcus faecalis; read-out: MIC; how it was run: as §2
[6] = test system: Enterobacter cloacae; assay: Antibacterial activity was determined against gram negative organism, Enterobacter cloacae MA2646; conditions: Enterobacter cloacae; read-out: MIC
[7] = test system: Pseudomonas aeruginosa; assay: Antibacterial activity was determined against gram negative organism, Pseudomonas aeruginosa UI-18; conditions: Pseudomonas aeruginosa; read-out: MIC; how it was run: as §2
[8] = test system: Streptococcus pyogenes; assay: The in vivo potency was determined in female charles river CD-1 mice infected with Streptococcus pyogenes after peroral administration; conditions: Streptococcus pyogenes, po; read-out: PD50
How it was run: (§3)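 Acute lethal systemic infection in female CD-1 mice, 16 mice per route; single dose given orally by gavage at the time of challenge; median protective dose (PD50, mg/kg) determined.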

[9] = (§4) MIC ratio measured as the mean MICs of gram-positive bacteria
How it was run: (§5)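 Geometric mean of the microtitration MICs (µg/mL) over the Gram-negative organisms, and separately over the Gram-positive organisms, of the 10-strain panel; individual MICs averaged from multiple experiments.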

[10] = (§6) MIC ratio measured as the mean MICs of gram-negative bacteria; how it was run: as §5
[11] = test system: Escherichia coli; assay: Antibacterial activity was determined against gram negative organism, Escherichia coli vogel; conditions: Escherichia coli; read-out: MIC; how it was run: as §2
[12] = test system: Staphylococcus aureus; assay: (§7) Antibacterial activity was determined against gram positive organism, Staphylococcus aureus UC76; how it was run: as §2
[13] = test system: Escherichia coli; assay: The in vivo potency was determined in female charles river CD-1 mice infected with Escherichia coli after sc administration; conditions: Escherichia coli, sc; read-out: PD50
How it was run: (§8)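 Acute lethal systemic infection in female CD-1 mice, 16 mice per route; single subcutaneous dose given at the time of challenge; median protective dose (PD50, mg/kg) determined.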

[14] = test system: Escherichia coli; assay: The in vivo potency was determined in female charles river CD-1 mice infected with Escherichia coli after peroral administration; conditions: Escherichia coli, po; read-out: PD50; how it was run: as §3
[15] = test system: Streptococcus pyogenes; assay: The in vivo potency was determined in female charles river CD-1 mice infected with Streptococcus pyogenes after sc administration; conditions: Streptococcus pyogenes, sc; read-out: PD50; how it was run: as §8
[16] = test system: Staphylococcus aureus; assay: (§9) Antibacterial activity was determined against gram positive organism, Staphylococcus aureus H228; conditions: Staphylococcus aureus; read-out: MIC; how it was run: as §2
[17] = test system: Streptococcus pneumoniae; assay: as §1
How it was run: (§10)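 Broth microtitration MIC against a panel of 10 Gram-positive and Gram-negative organisms; MIC in µg/mL, averaged over multiple experiments.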

[18] = test system: Staphylococcus aureus; assay: as §9; how it was run: as §10
[19] = test system: Staphylococcus aureus; assay: as §7; how it was run: as §10; remark: listed apart in the source
[20] = biological target: T1, DNA gyrase (Escherichia coli) (UniProt P0AES6+P0AES4); assay: Minimum inhibitory concentration against Escherichia coli DNA-gyrase supercoiling assay
[21] = biological target: T1, DNA gyrase (Escherichia coli); assay: Minimum inhibitory concentration against Escherichia coli DNA-gyrase in supercoiling assay
[22] = test system: Bacteria; assay: MIC ratio measured as the mean MICs of gram-negative; how it was run: as §5
[23] = test system: Bacteria; assay: MIC ratio measured as the mean MICs of gram-positive values; how it was run: as §5
[24] = test system: Streptococcus pneumoniae; assay: The in vivo potency was determined in female charles river CD-1 mice infected with Streptococcus pneumoniae after sc administration; conditions: Streptococcus pneumoniae, sc; read-out: PD50; how it was run: as §8
[25] = test system: Streptococcus pneumoniae; assay: The in vivo potency was determined in female charles river CD-1 mice infected with Streptococcus pneumoniae after peroral administration; conditions: Streptococcus pneumoniae, po; read-out: PD50; how it was run: as §3
[26] = test system: Bacteria; assay: as §6; how it was run: as §5
[27] = test system: Bacteria; assay: as §4; how it was run: as §5
[28] = Staphylococcus aureus, read-out: MIC

Row | SMILES | MIC [1] | MIC [2] | MIC [3] | MIC [4] | MIC [5] | MIC [6] | MIC [7] | ED50 [8] | Ratio [9] | Ratio [10] | MIC [11] | MIC [12, 28] | ED50 [13] | ED50 [14] | ED50 [15] | MIC [16] | MIC [21] | ED50 [24] | ED50 [25] | Geometric mean MIC over Gram-negative bacteria (µg/mL) [26] | further results
1 | CC1CN(c2c(F)c(N)c3c(=O)c(C(=O)O)cn(C4CC4)c3c2Cl)CC(C)N1 (stereo unspecified) | 0.1 µg/mL (≈ 0.245 µM) | 0.4 µg/mL (≈ 0.978 µM) | 0.2 µg/mL (≈ 0.489 µM) | 0.2 µg/mL (≈ 0.489 µM) | 0.4 µg/mL (≈ 0.978 µM) | 0.1 µg/mL (≈ 0.245 µM) | 1.6 µg/mL (≈ 3.91 µM) | 10 mg/kg | 0.11 | 0.23 | 0.05 µg/mL (≈ 0.122 µM) | 0.025 µg/mL (≈ 0.0611 µM) | 1 mg/kg | 2 mg/kg | 8 mg/kg | 0.1 µg/mL (≈ 0.245 µM) |  |  |  |  | 
2 | CCn1cc(C(=O)O)c(=O)c2cc(F)c(N3CCNCC3)cc21 [NORFLOXACIN] |  | 0.025 µg/mL (≈ 0.0783 µM) | 0.8 µg/mL (≈ 2.51 µM) | 0.05 µg/mL (≈ 0.157 µM) | 1.6 µg/mL (≈ 5.01 µM) | 0.1 µg/mL (≈ 0.313 µM) | 0.2 µg/mL (≈ 0.626 µM) |  | 0.61 | 0.057 | 0.025 µg/mL (≈ 0.0783 µM) |  |  |  |  |  |  |  |  |  | MIC [17]: 1.6 µg/mL (≈ 5.01 µM); MIC [18]: 0.8 µg/mL (≈ 2.51 µM); MIC [19]: 0.05 µg/mL (≈ 0.157 µM)
3 | Nc1c(F)c(N2CCC(N)C2)c(Cl)c2c1c(=O)c(C(=O)O)cn2C1CC1 (stereo unspecified) | 0.1 µg/mL (≈ 0.263 µM) | 0.1 µg/mL (≈ 0.263 µM) | 0.1 µg/mL (≈ 0.263 µM) | 0.05 µg/mL (≈ 0.131 µM) | 0.1 µg/mL (≈ 0.263 µM) | 0.025 µg/mL (≈ 0.0657 µM) | 0.8 µg/mL (≈ 2.1 µM) |  | 0.076 | 0.076 | 0.025 µg/mL (≈ 0.0657 µM) |  | 1 mg/kg | 6 mg/kg |  | 0.1 µg/mL (≈ 0.263 µM) |  |  |  |  | MIC [12]: 0.025 µg/mL (≈ 0.0657 µM)
4 | CC1CN(c2cc3c(c(N)c2F)c(=O)c(C(=O)O)cn3-c2ccc(F)cc2F)CCN1 (stereo unspecified) |  | 0.4 µg/mL (≈ 0.925 µM) | 0.4 µg/mL (≈ 0.925 µM) | 0.2 µg/mL (≈ 0.463 µM) | 0.4 µg/mL (≈ 0.925 µM) | 0.2 µg/mL (≈ 0.463 µM) | 1.6 µg/mL (≈ 3.7 µM) |  | 0.2 | 0.3 | 0.1 µg/mL (≈ 0.231 µM) |  |  |  |  |  |  |  |  |  | MIC [20]: 2.5 µg/mL (≈ 5.78 µM); MIC [17]: 0.2 µg/mL (≈ 0.463 µM); MIC [18]: 0.2 µg/mL (≈ 0.463 µM); MIC [19]: 0.05 µg/mL (≈ 0.116 µM)
5 | NC1CCN(c2c(F)c(O)c3c(=O)c(C(=O)O)cn(C4CC4)c3c2F)C1 (stereo unspecified) | 0.05 µg/mL (≈ 0.137 µM) | 0.05 µg/mL (≈ 0.137 µM) | 0.05 µg/mL (≈ 0.137 µM) | 0.025 µg/mL (≈ 0.0684 µM) | 0.1 µg/mL (≈ 0.274 µM) | 0.013 µg/mL (≈ 0.0356 µM) | 0.2 µg/mL (≈ 0.547 µM) | 90 mg/kg |  |  | 0.013 µg/mL (≈ 0.0356 µM) | 0.025 µg/mL (≈ 0.0684 µM) | 0.5 mg/kg | 2 mg/kg | 11 mg/kg | 0.1 µg/mL (≈ 0.274 µM) | 0.5 µg/mL (≈ 1.37 µM) | 18 mg/kg | 107 mg/kg |  | Ratio [22]: 0.034; Ratio [23]: 0.057
6 | CC1CN(c2c(F)c(N)c3c(=O)c(C(=O)O)cn(C4CC4)c3c2F)CCN1 (stereo unspecified) | 0.05 µg/mL (≈ 0.132 µM) | 0.05 µg/mL (≈ 0.132 µM) | 0.2 µg/mL (≈ 0.529 µM) | 0.025 µg/mL (≈ 0.0661 µM) | 0.1 µg/mL (≈ 0.264 µM) | 0.013 µg/mL (≈ 0.0344 µM) | 0.4 µg/mL (≈ 1.06 µM) | 20 mg/kg |  |  | 0.013 µg/mL (≈ 0.0344 µM) | 0.025 µg/mL (≈ 0.0661 µM) | 0.2 mg/kg | 0.5 mg/kg | 18 mg/kg | 0.05 µg/mL (≈ 0.132 µM) | 1 µg/mL (≈ 2.64 µM) | 15 mg/kg | 20 mg/kg | 0.038 | Geometric mean MIC over Gram-positive bacteria (µg/mL) [27]: 0.066
7 | CCNCC1CCN(c2c(F)c(N)c3c(=O)c(C(=O)O)cn(C4CC4)c3c2F)C1 (stereo unspecified) | 0.003 µg/mL (≈ 0.00738 µM) | 0.1 µg/mL (≈ 0.246 µM) | 0.013 µg/mL (≈ 0.032 µM) | 0.05 µg/mL (≈ 0.123 µM) | 0.025 µg/mL (≈ 0.0615 µM) | 0.05 µg/mL (≈ 0.123 µM) | 0.2 µg/mL (≈ 0.492 µM) | 16 mg/kg |  |  | 0.05 µg/mL (≈ 0.123 µM) | 0.003 µg/mL (≈ 0.00738 µM) | 2 mg/kg | 16 mg/kg | 5 mg/kg | 0.013 µg/mL (≈ 0.032 µM) | 0.5 µg/mL (≈ 1.23 µM) | 3 mg/kg | 5 mg/kg | 0.075 | Geometric mean MIC over Gram-positive bacteria (µg/mL) [27]: 0.0082
8 | O=C(O)c1cn(C2CC2)c2c(F)c(N3CCNCC3)c(F)cc2c1=O | 0.8 µg/mL (≈ 2.29 µM) | 0.1 µg/mL (≈ 0.286 µM) | 0.8 µg/mL (≈ 2.29 µM) | 0.05 µg/mL (≈ 0.143 µM) | 0.4 µg/mL (≈ 1.15 µM) | 0.05 µg/mL (≈ 0.143 µM) | 0.2 µg/mL (≈ 0.573 µM) | 59 mg/kg |  |  | 0.05 µg/mL (≈ 0.143 µM) | 0.1 µg/mL (≈ 0.286 µM) | 0.3 mg/kg | 0.5 mg/kg | 29 mg/kg | 0.4 µg/mL (≈ 1.15 µM) | 0.5 µg/mL (≈ 1.43 µM) | 9 mg/kg | 33 mg/kg | 0.076 | Geometric mean MIC over Gram-positive bacteria (µg/mL) [27]: 0.4
